The values below come from ChEMBL document CHEMBL1128719, “The synthesis, structure-activity, and structure-side effect relationships of a series of 8-alkoxy- and 5-amino-8-alkoxyquinolone antibacterial agents” (J Med Chem, 1995).

Each structure is given as a SMILES string. Converted amounts (≈) assume the structure as drawn.

One series has as its system Bacteroides fragilis. Kind of series: In vitro antibacterial activity against Bacteroides fragilis BFA. Type of series: functional. Summed up:
(§1)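 Microtitration (microdilution) MIC determination in μg/mL against a panel of Gram-positive, Gram-negative and anaerobic organisms. Values come from duplicate or triplicate experiments and are stated accurate to ±50%.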

A further series deals with Clostridioides difficile. Briefly: In vitro antibacterial activity was tested for Clostridium diff CD1-1. Format: functional.
In the next series the test system is Clostridium perfringens. Briefly: In vitro antibacterial activity against Clostridium perfringens CP 3-1. Format: functional.
The species named for series [1] is Mus musculus. Briefly: (§2) Phototoxic skin reaction in depilated female CD-1 mice. Format: toxicity, organism-based. Particulars: in vivo. Summed up: (§3)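 Female CD-1 mice, depilated, given a single oral or subcutaneous dose. UVA (320–400 nm) exposure for 3 h, starting 1 h post-dose. Initial doses were 30, 100 and 300 mg/kg. PTD50 (dose giving phototoxic skin reaction in 50% of mice) derived by probit method. First day of positive reaction and no-effect dose taken from raw data.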

For series [2], the system named is Peptoniphilus asaccharolyticus. Briefly: In vitro antibacterial activity was tested for Pepto asac PA 3-1. Format: functional. In outline: as §1
A further series relates to V79. Briefly: Clonogenic cytotoxicity against Chinese hamster V-79 cells. Format: functional, cell-based. Particulars: Cricetulus griseus. In outline: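 Chinese hamster V-79 cells grown overnight, then exposed to drug 3 h at 37 °C; drug medium replaced with fresh medium, cells incubated 5 days and scored for colony formation. IC50 (μg/mL) taken as concentration inhibiting colony formation by 50% versus control.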

A further series deals with Cutibacterium acnes. Briefly: In vitro antibacterial activity was tested for Propion acnes PA5-1. Type of series: functional. Summed up:
as §1

Series [3] has as its system Escherichia coli. Kind of series: In vitro antibacterial activity was tested for Escherichia coli H560. Type of series: functional. Summed up:
as §1

Series [4] has as its system Escherichia coli. Kind of series: In vitro antibacterial activity was tested for Escherichia coli Vogel. Type of series: functional. Summed up: as §1
The subject of a further series is Enterobacter cloacae. Briefly: In vitro antibacterial activity was tested for Enterobacter cloacae HA2646. Type of series: functional.
The next series deals with Klebsiella pneumoniae. Kind of series: In vitro antibacterial activity was tested for Klebsiella pneumoniae MGH-2. Type of series: functional. In outline:
as §1

The test system of a further series is Providencia rettgeri. Briefly: In vitro antibacterial activity was tested for Providencia rettgeri H1771. Format: functional. Summed up: as §1
In another series the test system is Pseudomonas aeruginosa. Briefly: In vitro antibacterial activity was tested for Pseudomonas aeruginosa UI-18. Format: functional. Summed up:
as §1

Series [5] concerns Staphylococcus aureus. Kind of series: In vitro antibacterial activity was tested for Staphylococcus aureus H228. Type of series: functional. In outline:
as §1

Series [6] relates to Staphylococcus aureus. Briefly: In vitro antibacterial activity was tested for Staphylococcus aureus UC-76. Type of series: functional. Summed up: as §1
In another series the test system is Streptococcus pneumoniae. Kind of series: In vitro antibacterial activity was tested for Streptococcus pneumoniae SV-1. Type of series: functional. Summed up: as §1
A further series has as its system Streptococcus pyogenes. Briefly: In vitro antibacterial activity was tested for Streptococcus pyogenes C203. Format: functional. In outline:
as §1

The test system of another series is Enterococcus faecalis. Kind of series: In vitro antibacterial activity was tested for Streptococcus faecalis MGH-2. Format: functional. In outline:
as §1

The species entered for series [7] is Mus musculus. The description is as §2. Type of series: functional. Summed up:
as §3

As for `C[C@@H]1CN(c2cc3c(cc2F)c(=O)c(C(=O)O)cn3C2CC2)C[C@H](C)N1`, the MIC with Bacteroides fragilis amounted to 1.6 µg/mL (≈ 4.45 µM); against Clostridioides difficile, 6.3 µg/mL (≈ 17.5 µM); in the series on Clostridium perfringens it was 0.2 µg/mL (≈ 0.556 µM); in series [2], 0.4 µg/mL (≈ 1.11 µM); with Cutibacterium acnes, 0.8 µg/mL (≈ 2.23 µM). The PTD50 in the series listed under Mus musculus [1] was below 100 mg. The same molecule registered an IC50 with V79 above 500 µg/mL.
For the molecule `COc1c(N2CCNC(C)C2)c(F)cc2c(=O)c(C(=O)O)cn(C3CC3)c12` (centres undefined) [GATIFLOXACIN], the minimum inhibitory concentration (MIC) was 0.4 µg/mL (≈ 1.07 µM) with Bacteroides fragilis; 1.6 µg/mL (≈ 4.26 µM) with Clostridioides difficile; 0.4 µg/mL (≈ 1.07 µM) in the series on Clostridium perfringens; 0.05 µg/mL (≈ 0.133 µM) against Escherichia coli [3]; 0.05 µg/mL (≈ 0.133 µM) with Escherichia coli [4]; 0.05 µg/mL (≈ 0.133 µM) against Enterobacter cloacae. The MIC came out at 0.1 µg/mL (≈ 0.266 µM) against Klebsiella pneumoniae; 0.8 µg/mL (≈ 2.13 µM) in series [2]; 0.2 µg/mL (≈ 0.533 µM) in the series with Providencia rettgeri; 0.8 µg/mL (≈ 2.13 µM) with Pseudomonas aeruginosa; 0.2 µg/mL (≈ 0.533 µM) in the series on Staphylococcus aureus [5]; 0.05 µg/mL (≈ 0.133 µM) with Staphylococcus aureus [6]. Also, the MIC against Streptococcus pneumoniae came to 0.1 µg/mL (≈ 0.266 µM); with Streptococcus pyogenes, 0.1 µg/mL (≈ 0.266 µM); with Enterococcus faecalis it was 0.2 µg/mL (≈ 0.533 µM); against Cutibacterium acnes it was 0.4 µg/mL (≈ 1.07 µM). In the series on V79, the IC50 is 85 µg/mL (≈ 226 µM).
Consider `NCC1CCCN(c2c(F)cc3c(=O)c(C(=O)O)cn(C4CC4)c3c2F)C1` (centres undefined), for which the MIC stood at 1.6 µg/mL (≈ 4.24 µM) against Bacteroides fragilis; 0.8 µg/mL (≈ 2.12 µM) in the series on Clostridioides difficile; 0.2 µg/mL (≈ 0.53 µM) against Clostridium perfringens; 0.05 µg/mL (≈ 0.132 µM) with Escherichia coli [3]; 0.05 µg/mL (≈ 0.132 µM) against Escherichia coli [4]; 0.05 µg/mL (≈ 0.132 µM) in the series on Enterobacter cloacae. The MIC against Klebsiella pneumoniae came out at 0.2 µg/mL (≈ 0.53 µM); in [2] it was 0.4 µg/mL (≈ 1.06 µM); against Providencia rettgeri it was 0.2 µg/mL (≈ 0.53 µM); with Pseudomonas aeruginosa, 0.4 µg/mL (≈ 1.06 µM); in the series on Staphylococcus aureus [5], 0.1 µg/mL (≈ 0.265 µM); in the series with Staphylococcus aureus [6], 0.2 µg/mL (≈ 0.53 µM). For the same molecule, the MIC against Streptococcus pneumoniae is 0.013 µg/mL (≈ 0.0344 µM); in the series on Streptococcus pyogenes it was 0.013 µg/mL (≈ 0.0344 µM); with Enterococcus faecalis, 0.05 µg/mL (≈ 0.132 µM); with Cutibacterium acnes, 0.8 µg/mL (≈ 2.12 µM). Also, the IC50 with V79 was 43 µg/mL (≈ 114 µM).
For the molecule `COc1c(N2CC(C)NC(C)C2)c(F)cc2c(=O)c(C(=O)O)cn(C3CC3)c12` (centres undefined), the MIC is 0.8 µg/mL (≈ 2.05 µM) with Bacteroides fragilis; 3.1 µg/mL (≈ 7.96 µM) in the series on Clostridioides difficile; 0.4 µg/mL (≈ 1.03 µM) against Clostridium perfringens; 0.05 µg/mL (≈ 0.128 µM) against Escherichia coli [3]; 0.1 µg/mL (≈ 0.257 µM) against Escherichia coli [4]; 0.1 µg/mL (≈ 0.257 µM) in the series on Enterobacter cloacae. Moreover, the MIC against Klebsiella pneumoniae stood at 0.2 µg/mL (≈ 0.514 µM); in series [2], 0.8 µg/mL (≈ 2.05 µM); in the series on Providencia rettgeri, 0.8 µg/mL (≈ 2.05 µM); in the series on Pseudomonas aeruginosa, 3.1 µg/mL (≈ 7.96 µM); against Staphylococcus aureus [5], 0.1 µg/mL (≈ 0.257 µM); in the series with Staphylococcus aureus [6], 0.05 µg/mL (≈ 0.128 µM). Besides, the minimal inhibitory concentration (MIC) against Streptococcus pneumoniae was found to be 0.1 µg/mL (≈ 0.257 µM); with Streptococcus pyogenes it was 0.1 µg/mL (≈ 0.257 µM); in the series on Enterococcus faecalis it was 0.2 µg/mL (≈ 0.514 µM); in the series with Cutibacterium acnes, 0.4 µg/mL (≈ 1.03 µM). Also, in the series filed under Mus musculus [1], the PTD50 is listed as above 100 mg. In addition, the No effect dose in the series filed under Mus musculus [7] was determined as 100 mg.
Consider `NCC1CCCN(c2c(F)c(N)c3c(=O)c(C(=O)O)cn(C4CC4)c3c2F)C1` (centres undefined), for which the MIC in the series with Escherichia coli [3] was 0.025 µg/mL (≈ 0.0637 µM); against Escherichia coli [4], 0.05 µg/mL (≈ 0.127 µM); in the series on Enterobacter cloacae it was 0.05 µg/mL (≈ 0.127 µM); against Klebsiella pneumoniae, 0.1 µg/mL (≈ 0.255 µM); in the series with Providencia rettgeri it was 0.2 µg/mL (≈ 0.51 µM); with Pseudomonas aeruginosa, 0.8 µg/mL (≈ 2.04 µM). The MIC with Staphylococcus aureus [5] turned out to be 0.025 µg/mL (≈ 0.0637 µM); with Staphylococcus aureus [6] it was 0.003 µg/mL (≈ 0.00765 µM); with Streptococcus pneumoniae it was 0.003 µg/mL (≈ 0.00765 µM); with Streptococcus pyogenes, 0.13 µg/mL (≈ 0.331 µM); in the series on Enterococcus faecalis, 0.013 µg/mL (≈ 0.0331 µM). Further, in the series with V79, the IC50 is 38 µg/mL (≈ 96.8 µM).
With `NC1CCN(c2c(F)cc3c(=O)c(C(=O)O)cn(C4CC4)c3c2Cl)C1` (centres undefined) [CLINAFLOXACIN], the MIC against Bacteroides fragilis is 0.1 µg/mL (≈ 0.273 µM); against Clostridioides difficile, 0.4 µg/mL (≈ 1.09 µM); in the series on Clostridium perfringens it was 0.1 µg/mL (≈ 0.273 µM); against Escherichia coli [3], 0.006 µg/mL (≈ 0.0164 µM); in the series on Escherichia coli [4], 0.013 µg/mL (≈ 0.0355 µM); with Enterobacter cloacae, 0.025 µg/mL (≈ 0.0683 µM). Moreover, the MIC came to 0.025 µg/mL (≈ 0.0683 µM) against Klebsiella pneumoniae; 0.4 µg/mL (≈ 1.09 µM) in series [2]; 0.025 µg/mL (≈ 0.0683 µM) against Providencia rettgeri; 0.05 µg/mL (≈ 0.137 µM) with Pseudomonas aeruginosa; 0.05 µg/mL (≈ 0.137 µM) in the series with Staphylococcus aureus [5]; 0.013 µg/mL (≈ 0.0355 µM) in the series with Staphylococcus aureus [6]. Further, the minimal inhibitory concentration (MIC) against Streptococcus pneumoniae was determined as 0.05 µg/mL (≈ 0.137 µM); against Streptococcus pyogenes, 0.05 µg/mL (≈ 0.137 µM); in the series on Enterococcus faecalis it was 0.05 µg/mL (≈ 0.137 µM); with Cutibacterium acnes, 0.2 µg/mL (≈ 0.547 µM). In the series listed under Mus musculus [1], this molecule showed a PTD50 of 23 mg. In addition, the No effect dose in the series listed under Mus musculus [7] was 18 mg.

The term MIC denotes the lowest concentration found to suppress growth. Lower therefore signals a more susceptible organism. The term IC50 denotes the concentration at which inhibition is half-maximal. Low readings indicate inhibition by little substance, high ones a need for much substance.
